Measurements of several laboratories.
Protocols differ between the studies behind these lines.
Cell line: HeLa
Effect on: cell growth or viability

SMILES	test	conditions	IC50
COc1nc(OCc2cccc(-c3ccccc3)c2C)ccc1CNCCNC(C)=O	MTT		3.6 µM
COc1cc(C)cc2oc(-c3ccccc3Br)cc(=O)c12	MTT	48 h	76.3 µM
CCOC(=O)C#CC#CC(=O)OCC	MTT	24 h	13.2 µg/mL
CN(C)CCOc1cc(NC(=O)c2cc(Cl)cc(C(=O)Nc3cc(OCCN(C)C)c4ccccc4n3)n2)nc2ccccc12	ATP luminescence	72 h	3.2 µM
CC(C)(C)Oc1ccc(CC2NC(=O)C(C(=O)NC(C(=O)NC3C(=O)N4C3SC(C)(C)C4C(=O)O)c3ccccc3)=C2O)cc1 (stereo not drawn)	ATP luminescence	48 h	59.3 µg/mL
COc1ccc(C(=O)c2cc3c(-c4ccccc4)c(OC)ccc3o2)cc1			1.3 µM
NCCOc1cc(NC(=O)c2cc(OCc3c[nH]nn3)cc(C(=O)Nc3cc(OCCN)c4ccccc4n3)n2)nc2ccccc12	ATP luminescence	72 h	7.7 µM
c1cnc2c(c1)ccc1cccnc12	MTT	48 h	> 50 µM
O=C(c1ccccc1)c1cc2c(-c3ccccc3)c(O)ccc2o1			35 µM
O=C(O)CN1c2ccccc2Sc2ccccc21	MTS		13.2 µM
NCCCOc1cc(NC(=O)c2cc(OCc3c[nH]nn3)cc(C(=O)Nc3cc(OCCCN)c4ccccc4n3)n2)nc2ccccc12	ATP luminescence	72 h	> 40 µM
C=CCNC1=C2C[C@@H](C)C[C@H](OC)[C@H](O)[C@@H](C)/C=C(\C)[C@H](OC(N)=O)[C@@H](OC)/C=C\C=C(/C)C(=O)NC(=CC1=O)C2=O	MTT		0.159 µM
C#CCOc1cc(C(=O)Nc2cc(OCCN)c3ccccc3n2)nc(C(=O)Nc2cc(OCCN)c3ccccc3n2)c1	ATP luminescence	72 h	5.2 µM
CC1(C)SC2C(NC(=O)C(NC(=O)C3=C(O)C(c4ccccc4)NC3=O)c3ccccc3)C(=O)N2C1C(=O)O (stereo not drawn)	ATP luminescence	48 h	47.6 µg/mL
COC(=O)CN=c1scc(-c2ccccc2)n1-c1ccccc1[N+](=O)[O-]	MTT		6.02 µM
C#CCOc1ccc(C(=O)c2ccc(-c3cccc(NC(=O)CCc4cccc5c4B(O)OC5)c3)cc2)cc1	ATP luminescence	72 h	4.4 µM
COc1cc(OC)c2c(=O)cc(-c3ccc(N(C)C)cc3)oc2c1	MTT	48 h	55.7 µM
COc1cccc2c1C(=O)c1c(O)c3c(c(O)c1C2=O)C[C@@](O)(C(=O)CO)C[C@@H]3O[C@H]1C[C@H](N)[C@H](O)[C@H](C)O1	MTT	72 h	3.62 µM
CCOc1cc(OCC)cc(C(=O)O[C@@H]2CN3Cc4c(cc5c(c4OC)OCO5)[C@@]24C=C[C@H](OC)C[C@@H]34)c1	WST-1	48 h	5 µM
COc1cccc2c1C(=O)c1c(O)c3c(c(O)c1C2=O)C[C@@](O)(C(=O)CO)C[C@@H]3O[C@H]1C[C@H](N)[C@H](O)[C@H](C)O1	MTT	48 h	0.18 µM
COc1cc(OC)c2c(=O)cc(-c3ccccc3Br)oc2c1	MTT	48 h	> 100 µM
Clc1ccnc2c1ccc1c(Cl)ccnc12	MTT	48 h	> 50 µM
CC1CS(=O)(=O)CCN1/N=C/c1ccc([N+](=O)[O-])o1 (stereo not drawn)			43 µM

SMILES	test	conditions	IC50
C#CCOc1ccc(C(=O)c2cccc(NC(=O)CCc3cccc4c3B(O)OC4)c2)cc1	ATP luminescence	72 h	1.33 µM
O=C(Nc1cc(OCCN2CCCC2)c2ccccc2n1)c1cc(OCc2ccc(F)cc2)cc(C(=O)Nc2cc(OCCN3CCCC3)c3ccccc3n2)n1	ATP luminescence	72 h	13 µM
CC1(C)SC2C(NC(=O)C(NC(=O)C3=C(O)C(Cc4ccc(F)cc4)NC3=O)c3ccccc3)C(=O)N2C1C(=O)O (stereo not drawn)	ATP luminescence	48 h	123 µg/mL
COC(=O)CN=c1scc(-c2ccccc2)n1-c1ccccc1OC	MTT	72 h	2.97 µM
CC(=O)O[C@H]1C(=O)[C@@]2(C)[C@H]([C@H](OC(=O)c3ccccc3)[C@]3(O)C[C@H](OC(=O)[C@H](O)[C@@H](NC(=O)c4ccccc4)c4ccccc4)C(C)=C1C3(C)C)[C@]1(OC(C)=O)CO[C@@H]1C[C@@H]2O	MTT	72 h	< 2 µM
C(C#CC1CC1)#CC1CC1	MTT	24 h	14.5 µg/mL
CN(C)CCCOc1cc(NC(=O)c2cccc(C(=O)Nc3cc(OCCCN(C)C)c4ccccc4n3)n2)nc2ccccc12	ATP luminescence	72 h	3 µM
C=CCC[C@@H]1NC(=O)[C@H]2CCCN2C(=O)[C@H](Cc2ccccc2)NC(=O)C(C)(C)NC1=O	XTT		> 100 µM
CCCC#CC#CCCC	MTT	24 h	105 µg/mL
CC(=O)c1ccc(-c2cccc(NC(=O)CCc3cccc4c3B(O)OC4)c2)cc1	ATP luminescence	72 h	0.858 µM
OCCCC#CC#CCCCO	MTT	24 h	39.3 µg/mL
Oc1c(I)cc(I)c2cccnc12	MTT	48 h	> 100 µM
COc1cc(C)cc2oc(-c3ccc(C(F)(F)F)cc3)cc(=O)c12	MTT	48 h	> 100 µM
CC(C)(C)OCC1NC(=O)C(C(=O)NC(C(=O)NC2C(=O)N3C2SC(C)(C)C3C(=O)O)c2ccccc2)=C1O (stereo not drawn)	ATP luminescence	48 h	106 µg/mL
COc1cc(C)c(-c2c(C)cc(OC)c3c(=O)cc(-c4ccccc4)oc23)c2oc(-c3ccccc3)cc(=O)c12	MTT	48 h	11.8 µM
COc1cccc(C(=O)c2cc3c(-c4ccccc4)c(OC)ccc3o2)c1			5.4 µM
COc1cc(OC)c2c(=O)cc(-c3ccccc3)oc2c1-c1c(OC)cc(OC)c2c(=O)cc(-c3ccccc3)oc12	MTT	48 h	22.1 µM
C[C@@H](O)C(=O)CCCCCCC(=O)Nc1ccccc1	XTT		> 50 µM
COc1cc(C)cc2oc(-c3ccc(N(C)C)cc3)cc(=O)c12	MTT	48 h	24.2 µM
CC(C)CC1NC(=O)C(C(=O)NC(C(=O)NC2C(=O)N3C2SC(C)(C)C3C(=O)O)c2ccccc2)=C1O (stereo not drawn)	ATP luminescence	48 h	69.1 µg/mL
COc1cc(OC)c2c(=O)cc(-c3ccc(C(F)(F)F)cc3)oc2c1-c1c(OC)cc(OC)c2c(=O)cc(-c3ccc(C(F)(F)F)cc3)oc12	MTT	48 h	> 100 µM
CCN1CCN(C(=O)N[C@@H](C(=O)N[C@@H]2C(=O)N3[C@@H]2SC(C)(C)[C@@H]3C(=O)O)c2ccccc2)C(=O)C1=O	ATP luminescence	48 h	68.2 µg/mL
